Measurements published in ChEMBL document CHEMBL1944514, “Fluorescence detection of single nucleotide polymorphisms using nucleic acid probe containing tricyclic base-linked acyclonucleoside” (Bioorg Med Chem Lett, 2012).
Activity calls are given as the source filed them. The calls are words filed in the database; no cut-off is given here.

How the values were obtained:
Assay type in all cases: nucleic-acid assay
[1] = test system: Nucleic Acid; experiment: Binding affinity to 3'-r(CUUCCAGUUACAUAGAGA)-5' RNA assessed as change in melting temperature by spectrophotometry
[2] = test system: Nucleic Acid; experiment: Binding affinity to 3'-r(CUUCCAGUUCCAUAGAGA)-5' RNA assessed as fluorescence quenching by spectrophotometry
[3] = test system: Nucleic Acid; experiment: Binding affinity to 3'-r(CUUCCAGUUUCAUAGAGA)-5' RNA assessed as change in melting temperature by spectrophotometry
[4] = test system: Nucleic Acid; experiment: Binding affinity to 3'-r(CUUCCAGUUACAUAGAGA)-5' RNA assessed as fluorescence quenching by spectrophotometry
[5] = test system: Nucleic Acid; experiment: Binding affinity to 3'-r(CUUCCAGUUGCAUAGAGA)-5' RNA assessed as change in melting temperature by spectrophotometry
[6] = test system: Nucleic Acid; experiment: Binding affinity to 3'-r(CUUCCAGUUCCAUAGAGA)-5' RNA assessed as change in melting temperature by spectrophotometry
[7] = test system: Nucleic Acid; experiment: Binding affinity to 3'-r(CUUCCAGUUUCAUAGAGA)-5' RNA assessed as fluorescence quenching by spectrophotometry
[8] = test system: Nucleic Acid; experiment: Binding affinity to 3'-r(CUUCCAGUUGCAUAGAGA)-5' RNA assessed as fluorescence quenching by spectrophotometry
[9] = test system: Nucleic Acid; experiment: Binding affinity to 3'-r(CUUCCAGUUUCAUAGAGA)-5' RNA assessed as fluorescence quenching measured post UV-irradiation by visual analysis
Summary of the method: (§1)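 Solutions of the N-containing probe/RNA target duplex in Tm buffer were irradiated with a handheld UV lamp at 254, 302 or 365 nm. The emitted colour was judged by eye from photographs.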

[10] = test system: Nucleic Acid; experiment: Binding affinity to 3'-r(CUUCCAGUUACAUAGAGA)-5' RNA assessed as fluorescence quenching measured post UV-irradiation by visual analysis; summary of the method: as §1

Row | ΔTm [1] [°C] | Activity [2] | ΔTm [3] [°C] | Activity [4] | ΔTm [5] [°C] | Activity [6] | Activity [7] | Activity [8] | Activity [5] | ΔTm [6] [°C] | Activity [9] | Activity [1] | Activity [10] | Structure (SMILES)
1 | -5.9 | inactive | -4.6 | Active | -4.3 | inactive | Active | Active | – | – | – | – | – | Cc1cn([C@H]2C[C@H](OP(=O)(O)OC[C@H]3O[C@@H](n4ccc(N)nc4=O)C[C@@H]3OP(=O)(O)OC[C@H]3O[C@@H](n4cnc5c(N)ncnc54)C[C@@H]3OP(=O)(O)OC[C@H]3O[C@@H](n4cnc5c(N)ncnc54)C[C@@H]3OP(=O)(O)OC[C@H](Cn3cnc4cc5c(N)nc(N)nc5nc43)OP(=O)(O)OC[C@H]3O[C@@H](n4cnc5c(=O)[nH]c(N)nc54)C[C@@H]3OP(=O)(O)OC[C@H]3O[C@@H](n4cnc5c(=O)[nH]c(N)nc54)C[C@@H]3OP(=O)(O)CC[C@H]3O[C@@H](n4cc(C)c(=O)[nH]c4=O)C[C@@H]3OP(=O)(O)OC[C@H]3O[C@@H](n4cnc5c(N)ncnc54)C[C@@H]3OP(=O)(O)OC[C@H]3O[C@@H](n4cc(C)c(=O)[nH]c4=O)C[C@@H]3OP(=O)(O)OC[C@H]3O[C@@H](n4ccc(N)nc4=O)C[C@@H]3OP(=O)(O)OC[C@H]3O[C@@H](n4cc(C)c(=O)[nH]c4=O)C[C@@H]3OP(=O)(O)OC[C@H]3O[C@@H](n4ccc(N)nc4=O)C[C@@H]3OP(=O)(O)OC[C@H]3O[C@@H](n4cc(C)c(=O)[nH]c4=O)C[C@@H]3O)[C@@H](COP(=O)(O)O[C@H]3C[C@H](n4cnc5c(=O)[nH]c(N)nc54)O[C@@H]3COP(=O)(O)O[C@H]3C[C@H](n4cnc5c(=O)[nH]c(N)nc54)O[C@@H]3COP(=O)(O)O[C@H]3C[C@H](n4cnc5c(N)ncnc54)O[C@@H]3COP(=O)(O)O[C@H]3C[C@H](n4cnc5c(N)ncnc54)O[C@@H]3COP(=O)(O)O[C@H]3C[C@H](n4cnc5c(=O)[nH]c(N)nc54)O[C@@H]3CO)O2)c(=O)nc1N
2 | -3.9 | Active | -1.1 | Active | – | – | Active | inactive | inactive | -3.2 | – | – | – | Cc1cn([C@H]2C[C@H](OP(=O)(O)OC[C@H]3O[C@@H](n4ccc(N)nc4=O)C[C@@H]3OP(=O)(O)OC[C@H]3O[C@@H](n4cnc5c(N)ncnc54)C[C@@H]3OP(=O)(O)OC[C@H]3O[C@@H](n4cnc5c(N)ncnc54)C[C@@H]3OP(=O)(O)OC[C@H]3O[C@@H](n4ccc(N)nc4=O)C[C@@H]3OP(=O)(O)OC[C@H](Cn3cnc4cc5c(N)nc(N)nc5nc43)OP(=O)(O)OC[C@H]3O[C@@H](n4cnc5c(=O)[nH]c(N)nc54)C[C@@H]3OP(=O)(O)CC[C@H]3O[C@@H](n4cc(C)c(=O)[nH]c4=O)C[C@@H]3OP(=O)(O)OC[C@H]3O[C@@H](n4cnc5c(N)ncnc54)C[C@@H]3OP(=O)(O)OC[C@H]3O[C@@H](n4cc(C)c(=O)[nH]c4=O)C[C@@H]3OP(=O)(O)OC[C@H]3O[C@@H](n4ccc(N)nc4=O)C[C@@H]3OP(=O)(O)OC[C@H]3O[C@@H](n4cc(C)c(=O)[nH]c4=O)C[C@@H]3OP(=O)(O)OC[C@H]3O[C@@H](n4ccc(N)nc4=O)C[C@@H]3OP(=O)(O)OC[C@H]3O[C@@H](n4cc(C)c(=O)[nH]c4=O)C[C@@H]3O)[C@@H](COP(=O)(O)O[C@H]3C[C@H](n4cnc5c(=O)[nH]c(N)nc54)O[C@@H]3COP(=O)(O)O[C@H]3C[C@H](n4cnc5c(=O)[nH]c(N)nc54)O[C@@H]3COP(=O)(O)O[C@H]3C[C@H](n4cnc5c(N)ncnc54)O[C@@H]3COP(=O)(O)O[C@H]3C[C@H](n4cnc5c(N)ncnc54)O[C@@H]3COP(=O)(O)O[C@H]3C[C@H](n4cnc5c(=O)[nH]c(N)nc54)O[C@@H]3CO)O2)c(=O)nc1N
3 | – | Active | 1 | inactive | -0.9 | – | Active | Active | – | -0.8 | Active | inactive | inactive | Cc1cn([C@H]2C[C@H](OP(=O)(O)OC[C@H]3O[C@@H](n4ccc(N)nc4=O)C[C@@H]3OP(=O)(O)OC[C@H]3O[C@@H](n4cnc5c(N)ncnc54)C[C@@H]3OP(=O)(O)OC[C@H]3O[C@@H](n4cnc5c(N)ncnc54)C[C@@H]3OP(=O)(O)OC[C@H]3O[C@@H](n4cc(C)c(=O)[nH]c4=O)C[C@@H]3OP(=O)(O)OC[C@H](Cn3cnc4cc5c(N)nc(N)nc5nc43)OP(=O)(O)OC[C@H]3O[C@@H](n4cnc5c(=O)[nH]c(N)nc54)C[C@@H]3OP(=O)(O)CC[C@H]3O[C@@H](n4cc(C)c(=O)[nH]c4=O)C[C@@H]3OP(=O)(O)OC[C@H]3O[C@@H](n4cnc5c(N)ncnc54)C[C@@H]3OP(=O)(O)OC[C@H]3O[C@@H](n4cc(C)c(=O)[nH]c4=O)C[C@@H]3OP(=O)(O)OC[C@H]3O[C@@H](n4ccc(N)nc4=O)C[C@@H]3OP(=O)(O)OC[C@H]3O[C@@H](n4cc(C)c(=O)[nH]c4=O)C[C@@H]3OP(=O)(O)OC[C@H]3O[C@@H](n4ccc(N)nc4=O)C[C@@H]3OP(=O)(O)OC[C@H]3O[C@@H](n4cc(C)c(=O)[nH]c4=O)C[C@@H]3O)[C@@H](COP(=O)(O)O[C@H]3C[C@H](n4cnc5c(=O)[nH]c(N)nc54)O[C@@H]3COP(=O)(O)O[C@H]3C[C@H](n4cnc5c(=O)[nH]c(N)nc54)O[C@@H]3COP(=O)(O)O[C@H]3C[C@H](n4cnc5c(N)ncnc54)O[C@@H]3COP(=O)(O)O[C@H]3C[C@H](n4cnc5c(N)ncnc54)O[C@@H]3COP(=O)(O)O[C@H]3C[C@H](n4cnc5c(=O)[nH]c(N)nc54)O[C@@H]3CO)O2)c(=O)nc1N
4 | – | Active | -1.8 | inactive | -1.9 | – | Active | inactive | – | -3.5 | – | inactive | – | Cc1cn([C@H]2C[C@H](OP(=O)(O)OC[C@H]3O[C@@H](n4ccc(N)nc4=O)C[C@@H]3OP(=O)(O)OC[C@H]3O[C@@H](n4cnc5c(N)ncnc54)C[C@@H]3OP(=O)(O)OC[C@H]3O[C@@H](n4cnc5c(N)ncnc54)C[C@@H]3OP(=O)(O)OC[C@H](Cn3cnc4cc5c(N)nc(N)nc5nc43)OP(=O)(O)OC[C@H]3O[C@@H](n4cc(C)c(=O)[nH]c4=O)C[C@@H]3OP(=O)(O)OC[C@H]3O[C@@H](n4cnc5c(=O)[nH]c(N)nc54)C[C@@H]3OP(=O)(O)CC[C@H]3O[C@@H](n4cc(C)c(=O)[nH]c4=O)C[C@@H]3OP(=O)(O)OC[C@H]3O[C@@H](n4cnc5c(N)ncnc54)C[C@@H]3OP(=O)(O)OC[C@H]3O[C@@H](n4cc(C)c(=O)[nH]c4=O)C[C@@H]3OP(=O)(O)OC[C@H]3O[C@@H](n4ccc(N)nc4=O)C[C@@H]3OP(=O)(O)OC[C@H]3O[C@@H](n4cc(C)c(=O)[nH]c4=O)C[C@@H]3OP(=O)(O)OC[C@H]3O[C@@H](n4ccc(N)nc4=O)C[C@@H]3OP(=O)(O)OC[C@H]3O[C@@H](n4cc(C)c(=O)[nH]c4=O)C[C@@H]3O)[C@@H](COP(=O)(O)O[C@H]3C[C@H](n4cnc5c(=O)[nH]c(N)nc54)O[C@@H]3COP(=O)(O)O[C@H]3C[C@H](n4cnc5c(=O)[nH]c(N)nc54)O[C@@H]3COP(=O)(O)O[C@H]3C[C@H](n4cnc5c(N)ncnc54)O[C@@H]3COP(=O)(O)O[C@H]3C[C@H](n4cnc5c(N)ncnc54)O[C@@H]3COP(=O)(O)O[C@H]3C[C@H](n4cnc5c(=O)[nH]c(N)nc54)O[C@@H]3CO)O2)c(=O)nc1N
